According to PubChem BioAssay:
Calls of active or inactive are those of the source.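 The calls were made as follows, unless noted: active = Her2 level under about 52% in both replicate screens, with viability over 70% of control (limit read from the data); inconclusive = Her2 under the limit in one screen only, or viability under 70%; inactive = Her2 level above the set limit.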

Key:
[1] = Her2 expression decrease, cell viability multiplex – SKBR3 breast tumor cells, AlphaScreen, ATP viability, primary screen (AID 461); conditions: SKBR3 Her2 protein level, 18-24 h, measured here: SKBR3 viability, ATP luminescence, at 10 µM;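 as to Her2 level: lower value means less Her2 protein in the cells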;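 as to viability: percent of carrier control wells set as 100% viability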
[2] = molecular target: Receptor tyrosine-protein kinase erbB-2 (Homo sapiens) (UniProt P04626); test: as above; conditions: 18-24 h, at 10 µM, stronger effect = lower value
Sequence of Receptor tyrosine-protein kinase erbB-2 (Homo sapiens) (P04626 whole entry, looked up): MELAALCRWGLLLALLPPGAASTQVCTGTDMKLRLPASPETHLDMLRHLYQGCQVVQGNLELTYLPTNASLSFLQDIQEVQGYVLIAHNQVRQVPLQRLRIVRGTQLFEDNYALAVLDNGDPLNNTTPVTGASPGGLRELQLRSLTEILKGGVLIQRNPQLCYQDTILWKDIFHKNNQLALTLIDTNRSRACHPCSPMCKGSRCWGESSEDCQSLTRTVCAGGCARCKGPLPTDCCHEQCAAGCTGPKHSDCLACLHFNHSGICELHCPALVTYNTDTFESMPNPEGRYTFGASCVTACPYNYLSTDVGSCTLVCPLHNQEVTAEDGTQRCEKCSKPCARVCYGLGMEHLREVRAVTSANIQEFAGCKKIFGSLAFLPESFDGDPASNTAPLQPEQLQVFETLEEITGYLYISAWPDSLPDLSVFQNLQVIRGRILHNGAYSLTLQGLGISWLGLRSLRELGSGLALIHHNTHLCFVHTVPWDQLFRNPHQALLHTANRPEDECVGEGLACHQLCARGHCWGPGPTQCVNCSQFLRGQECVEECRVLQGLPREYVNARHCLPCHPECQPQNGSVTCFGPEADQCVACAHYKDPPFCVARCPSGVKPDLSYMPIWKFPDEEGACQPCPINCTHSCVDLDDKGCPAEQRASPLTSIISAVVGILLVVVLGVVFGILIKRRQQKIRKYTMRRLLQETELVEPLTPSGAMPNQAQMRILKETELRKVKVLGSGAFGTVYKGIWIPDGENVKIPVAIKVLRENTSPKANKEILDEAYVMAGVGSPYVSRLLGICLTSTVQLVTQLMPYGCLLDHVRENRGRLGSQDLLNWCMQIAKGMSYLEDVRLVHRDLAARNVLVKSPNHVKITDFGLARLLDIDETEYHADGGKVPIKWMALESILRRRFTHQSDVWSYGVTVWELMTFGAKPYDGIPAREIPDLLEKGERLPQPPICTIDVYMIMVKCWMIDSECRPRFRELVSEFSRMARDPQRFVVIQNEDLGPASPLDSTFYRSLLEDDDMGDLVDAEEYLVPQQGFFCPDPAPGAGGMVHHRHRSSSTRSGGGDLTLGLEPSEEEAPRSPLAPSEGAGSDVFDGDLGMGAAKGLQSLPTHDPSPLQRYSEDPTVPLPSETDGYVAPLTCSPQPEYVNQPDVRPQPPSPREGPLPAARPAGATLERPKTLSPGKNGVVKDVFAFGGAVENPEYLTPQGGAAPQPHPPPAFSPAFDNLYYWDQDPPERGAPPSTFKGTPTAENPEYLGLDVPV

[3] = reduced viability of SK-BR-3 breast cancer cells – cell-based, 24 h, human, pilot screen (AID 572;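 active = viability at or below 10% of carrier control in both of two separate runs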;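 also: compound exposure lasted between 18 and 24 h rather than exactly 24 h; 100% = carrier-treated control wells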); conditions: SK-BR-3 viability, CellTiter-Glo luminescence, at 10 µM, stronger effect = lower value
[4] = HUVEC growth inhibition – cell-based, human, primary screen (AID 575;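 active = viability at or below 30% in both replicate assays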;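 also: 100% = median of untreated cell wells with 0.1% DMSO on each plate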); conditions: HUVEC proliferation, CellTiter-Glo luminescence, 72 h; at 10 µM; stronger effect = lower value
Procedure, shortened: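 Test system – primary HUVEC, no more than 12 passages · Dosing – one dose, 10 µM final, 0.1% DMSO · Times – 72 h treatment at 37 °C · Measured by – ATP-based CellTiter-Glo luminescent read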

[5] = H69AR cell proliferation blockers – human, duplicate replicates, primary screen (AID 580;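 active = viability at or under a set limit in both replicates, limit being median viability minus 3 SD, cut at about 48% in these data, passing the limit was not always enough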;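 also: 100% = mean luminescence of untreated wells and 0% = no signal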); conditions: H69AR lung tumor cells viability, ATP luminescence, 72 h; at 10 µM; stronger effect = lower value
[6] = MRP1 drug-resistance reversers in H69AR cells – cell-based, doxorubicin co-treatment, pilot screen (AID 601;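 active = viability loss from added drug above about 55%, and viability with drug at most 40%, in both replicates, limit read from the data, passing the limit was not always enough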); conditions: CellTiter-Glo, 72 h, at 10 µM; for differential viability (reversal): stronger effect = higher value
[7] = yeast transport mutant growth inhibition pilot in 384-well plates, post-Golgi transport modulator project (AID 636; in the data active = inhibition above about 31%); conditions: absorbance 615 nm, about 18 h, stronger effect = higher value
[8] = growth suppression of yeast trafficking mutant, preliminary HTS, modulators of trafficking downstream of Golgi apparatus project, 1536-format plate, OD 615 nm (AID 637; in the data active = inhibition above about 30%); conditions: yeast transport mutant growth, absorbance 615 nm, 18 h; stronger effect = higher value
[9] = H69AR cells + 2 uM doxorubicin, measured here: viability with 2 uM doxorubicin, stronger effect = lower value
[10] = H69AR cells, compound alone cytotoxicity

| Structure (SMILES) | viability [1] [%] | Her2 level [2] | viability [3] | viability [4] | viability [5] | differential viability (reversal) ([6]; H69AR cells + 2 uM doxorubicin) | viability [6, 9] [%] | viability [6, 10] [%] | inhibition [7] | inhibition [8] |
| --- | --- | --- | --- | --- | --- | --- | --- | --- | --- | --- |
| Cn1cc(Br)c(C(=O)NC2CCCCC2)n1 | 102 | 112% (inactive) | 102% (inactive) | 96.7% (inactive) | 94.3% (inactive) | 3.45% (inactive) | 90.9 | 94.3 | 3.33% (inactive) | 0.79% (inactive) |
| CCn1cc(C2=NOC(C(=O)Nc3cc(C)nn3-c3ccccc3)C2)c(C)n1 (stereo not given) | 89.5 | 88.5% (inactive) | 89.5% (inactive) | 101% (inactive) | 101% (inactive) | 8.29% (inactive) | 93 | 101 | -1.18% (inactive) | -8.25% (inactive) |
| O=c1[nH]c(=O)n(C2CCCCCC2)c(O)c1C=NCc1ccc(F)cc1 | 90 | 86.5% (inactive) | 90% (inactive) | 90.1% (inactive) | 81.5% (inactive) | -4.79% (inactive) | 86.3 | 81.5 | -6.8% (inactive) | -2.22% (inactive) |
| Cc1onc(-c2ccccc2Cl)c1C(=O)NCc1cccnc1 | 103 | 102% (inactive) | 103% (inactive) | 110% (inactive) | 94.5% (inactive) | 9.16% (inactive) | 85.4 | 94.5 | -4.8% (inactive) | 6.13% (inactive) |
| COCCOC(=O)C1=C(N)OC2=C(C(=O)CC(C)(C)C2)C1c1cccnc1 (stereo not given) | 76 | 101% (inactive) | 76% (inactive) | 101% (inactive) | 99% (inactive) | 7.16% (inactive) | 91.9 | 99 | -5.95% (inactive) | -1.31% (inactive) |
| Cc1cnnc2c1-c1nonc1CC2 | 94.5 | 102% (inactive) | 94.5% (inactive) | 87.4% (inactive) | 105% (inactive) | 15.2% (inactive) | 90.1 | 105 | -6.13% (inactive) | 2.74% (inactive) |
| Cc1ccc(C(=O)Nc2nc3c(s2)CCCC3)o1 | 104 | 72% (inactive) | 104% (inactive) | 60.9% (inactive) | 73.3% (inactive) | -5.85% (inactive) | 79.1 | 73.3 | -1.71% (inactive) | 16.6% (inactive) |
| C=CCSc1ncccc1C(=O)O | 89.5 | 104% (inactive) | 89.5% (inactive) | 98.4% (inactive) | 97.1% (inactive) | 8.72% (inactive) | 88.3 | 97.1 | -1.32% (inactive) | -7.42% (inactive) |
| Nc1c(S(=O)(=O)c2cccs2)c2nc3ccccc3nc2n1CC1CCCO1 (stereo not given) | 79.5 | 89.5% (inactive) | 79.5% (inactive) | 85.2% (inactive) | 85.9% (inactive) | 4.9% (inactive) | 81 | 85.9 | -2.21% (inactive) | -1.33% (inactive) |
| CC1C(O)=C(c2nc3ccccc3[nH]2)C(=N)N1c1ccccc1 (stereo not given) | 110 | 83% (inactive) | 110% (inactive) | 50.5% (inactive) | 16% (active) | -39% (inactive) | 55 | 16 | -6.71% (inactive) | -10.6% (inactive) |
| Cc1ccccc1-c1noc(N)c1C#N | 110 | 70.5% (inactive) | 110% (inactive) | 92.3% (inactive) | 90% (inactive) | 1.42% (inactive) | 88.6 | 90 | -5.68% (inactive) | 4% (inactive) |
| O=C(NC1CCCC1)C(c1ccco1)N(Cc1ccccc1)C(=O)c1csnn1 (stereo not given) | 88.5 | 76% (inactive) | 88.5% (inactive) | 76.4% (inactive) | 97.5% (inactive) | 1.57% (inactive) | 95.9 | 97.5 | -8.65% (inactive) | 4.44% (inactive) |
| CCOC(=O)N1CCC(O)(c2cc(C)c(C)cc2C)CC1 | 102 | 95.5% (inactive) | 102% (inactive) | 109% (inactive) | 99.4% (inactive) | 9.24% (inactive) | 90.2 | 99.4 | -4.19% (inactive) | -5% (inactive) |
| CC(C)NC(=O)CSCc1ccccc1Cl | 96 | 95% (inactive) | 96% (inactive) | 86.8% (inactive) | 94.8% (inactive) | 18% (inactive) | 76.8 | 94.8 | -3.33% (inactive) | 0.97% (inactive) |
| CC(=O)c1c(NCCc2ccccc2)cc(C)oc1=O | 99.5 | 86% (inactive) | 99.5% (inactive) | 119% (inactive) | 101% (inactive) | 9.25% (inactive) | 91.5 | 101 | -2.57% (inactive) | -4.83% (inactive) |
| CC(C)Cn1c(-c2ccc(F)cc2)n[nH]c1=S | 114 | 98.5% (inactive) | 114% (inactive) | 80% (inactive) | 88.8% (inactive) | 8.11% (inactive) | 80.7 | 88.8 | -5% (inactive) | -1.33% (inactive) |
| NS(=O)(=O)c1ccc(NCc2c(F)cccc2Cl)cc1 | 100 | 95.5% (inactive) | 100% (inactive) | 102% (inactive) | 82.9% (inactive) | 6.38% (inactive) | 76.5 | 82.9 | -3.82% (inactive) | 7.54% (inactive) |
| O=C(Nc1ccccc1N1CCCCC1)c1ncoc1-c1ccc(F)cc1 | 115 | 109% (inactive) | 115% (inactive) | 78.1% (inactive) | 84.6% (inactive) | -1.2% (inactive) | 85.8 | 84.6 | -3.47% (inactive) | -2.86% (inactive) |
| CN(CCC#N)C(=O)COC(=O)c1ccc(Cl)c(S(N)(=O)=O)c1 | 104 | 97.5% (inactive) | 104% (inactive) | 106% (inactive) | 95.9% (inactive) | 7.13% (inactive) | 88.8 | 95.9 | -4.93% (inactive) | 3.71% (inactive) |
| CCOc1ccc(S(=O)(=O)N2CCN(C(=O)c3cccn3C)CC2)cc1 | 101 | 78.5% (inactive) | 101% (inactive) | 101% (inactive) | 97.3% (inactive) | 9.79% (inactive) | 87.5 | 97.3 | -9.04% (inactive) | -2.86% (inactive) |
| CC(Sc1nc(-c2ccccc2)cc(C(F)(F)F)n1)C(=O)N1CCC(C(N)=O)CC1 (stereo not given) | 100 | 87.5% (inactive) | 100% (inactive) | 85.6% (inactive) | 91.1% (inactive) | -1.27% (inactive) | 92.3 | 91.1 | -0.91% (inactive) | 11% (inactive) |
| Cc1cc2c(nn1)CCC/C2=N\O | 104 | 99% (inactive) | 104% (inactive) | 123% (inactive) | 95.6% (inactive) | 3.77% (inactive) | 91.8 | 95.6 | -4.47% (inactive) | 6.72% (inactive) |
| Cc1cc2nc3c(nc2cc1C)C1(C(=O)O)CCC3(C)C1(C)C (stereo not given) | 103 | 95.5% (inactive) | 103% (inactive) | 99.9% (inactive) | 95.3% (inactive) | -0.805% (inactive) | 96.1 | 95.3 | 0% (inactive) | -2.3% (inactive) |
| CCCN1C(=O)SC(CC(=O)Nc2ccc(Br)cc2)C1=O (stereo not given) | 105 | 112% (inactive) | 105% (inactive) | 77.7% (inactive) | 95.8% (inactive) | 4.58% (inactive) | 91.2 | 95.8 | -2.24% (inactive) | -8.41% (inactive) |
| Nc1nc(C2C(=O)CCCC2=O)cs1 | 97.5 | 99.5% (inactive) | 97.5% (inactive) | 102% (inactive) | 103% (inactive) | 5.64% (inactive) | 97.6 | 103 | -2.89% (inactive) | 4.1% (inactive) |
| Cc1nn(-c2ccccc2)c(C)c1C(=O)OCC(=O)c1c(N)n(CC(C)C)c(=O)n(C)c1=O | 104 | 74% (inactive) | 104% (inactive) | 64.3% (inactive) | 77.8% (inactive) | -24.7% (inactive) | 102 | 77.8 | -8.4% (inactive) | 4.75% (inactive) |
| CC1=C(n2nnc3ccccc32)C(c2ccccc2)C(C#N)=C(N)O1 (stereo not given) | 72 | 73% (inactive) | 72% (inactive) | 82.8% (inactive) | 83.8% (inactive) | 1.96% (inactive) | 81.9 | 83.8 | -3.9% (inactive) | -4.1% (inactive) |
| COc1ccccc1C(=O)Nc1ccc(S(=O)(=O)N2CCCC2)cc1 | 95.5 | 76.5% (inactive) | 95.5% (inactive) | 81.9% (inactive) | 94.5% (inactive) | 16.2% (inactive) | 78.4 | 94.5 | -4.93% (inactive) | 0.49% (inactive) |
